# S1P3 antag = S1P3 receptor antagonists, primary screen, cell-based | Sphingosine 1-phosphate receptor 3 (Homo sapiens), Q99500 | CHO S1P3 NFAT-BLA reporter, FRET fluorescence, antagonist mode | inhibition, % at 4.98 µM | 0.27% of 170,000 active;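 active means inhibition above the plate cutoff, the mean inhibition of test wells on that plate plus 3 SD, cut at about 28% in these data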;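 further: cells challenged with S1P at its EC80 of 0.8 µM; blue over green emission ratio from cleaved BLA substrate after 4 h stimulation; 0% = S1P-stimulated wells and 100% = unstimulated DMSO-only wells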
# Target sequence (Q99500 whole entry, looked up): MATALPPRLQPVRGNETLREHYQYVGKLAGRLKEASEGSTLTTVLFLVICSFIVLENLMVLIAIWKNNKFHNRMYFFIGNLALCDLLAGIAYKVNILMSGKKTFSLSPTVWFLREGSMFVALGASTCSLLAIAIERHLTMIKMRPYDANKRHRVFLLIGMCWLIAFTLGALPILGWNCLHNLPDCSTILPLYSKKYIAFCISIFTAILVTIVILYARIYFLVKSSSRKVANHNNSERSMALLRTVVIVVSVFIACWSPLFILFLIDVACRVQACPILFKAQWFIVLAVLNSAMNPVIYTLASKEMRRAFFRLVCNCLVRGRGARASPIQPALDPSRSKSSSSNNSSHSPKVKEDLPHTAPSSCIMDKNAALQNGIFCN
# Hsp70 act = Hsp70 transcriptional activators, primary screen, cell-based, HeLa, Hsp70 promoter luciferase, luminescence, 10 µM; activation, % at 10 µM; HeLa Hsp70 promoter luciferase reporter; scaled: vehicle 0, proteasome-inhibitor control 100%; AID 1203, 2008; 0.04% of 200,000 active;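 active means activation above the mean across all tested compounds plus 3 SD, cutoff set per campaign, cut at about 5.5% in these data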;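 further: 100% = MG132 at 30 µM as the positive control and 0% = DMSO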
# CHOP inh = inhibitors of CHOP promoter induction, primary screen, cell-based, unfolded protein response, luciferase reporter; CHO-K1 CHOP-promoter luciferase, tunicamycin-induced, 15-18 h; inhibition, % at 10 µM; 3.8% of 220,000 active; AID 2732, 2010;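 active means compounds that reduced the stress-induced luciferase reporter signal by more than about 70% of percent inhibition, limit read from the data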;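 further: 0% = tunicamycin plus vehicle and 100% = wells without tunicamycin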
# MDM2 E3 inh = MDM2-luciferase reporter signal enhancers, primary screen, MDM2 E3 ligase inhibitor project, cell-based, luminescence, 1536-well; E3 ubiquitin-protein ligase Mdm2 (Homo sapiens), Q00987; cell-based MDM2 ubiquitination luciferase reporter, 2 h; 0 = plate control, 100 = twice control, blank-subtracted; signal enhancement, % at 5 µM; 0.11% of 210,000 active; AID 1230, 2008;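 active means signal enhancement of 30% or more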;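 further: luminescence tracks abundance of the self-degrading MDM2-luciferase fusion protein; higher signal means inhibition of MDM2 E3 ligase activity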
#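 test system = mammalian cells stably expressing self-ubiquitinating, self-degrading MDM2 E3–luciferase fusion | quantity = 2000 cells/well | incubation = cell settling 4 h, compound treatment 2 h, both 37 °C | signal = luminescence with SteadyLite reagent, 15 min at room temperature | evaluation = % enhancement relative to plate controls after blank subtraction | benchmarks = plate controls and plate blanks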
# * marks the source's active call; other numbers are inactive results; nt = no result given. Only some compounds are listed: those with a hit (about 4% of all), similar ones and a draw of the others.
SMILES,S1P3 antag,Hsp70 act,CHOP inh,MDM2 E3 inh
CC(C)(C)NS(=O)(=O)c1ccc(NC(=O)C(Sc2ccccc2)c2ccccc2)cc1 (configuration not stated),nt,-0.2,75.1*,-14.0
Cc1cc(Cl)c(S(=O)(=O)N2CCSCC2)cc1OCC(=O)NC1CCCCC1,nt,-0.2,68.8,-43.5
COc1cccc(NC(=O)C(NC2CCCC2)c2ccccc2)c1 (configuration not stated),nt,1.4,81.7*,-1.0
Cc1cc(C)c2c(=O)n(CC(=O)N3CCC(Cc4ccccc4)CC3)sc2n1,9.7,-0.2,106.7*,-11.1
Cc1cccc2c(N=Nc3ccc(S(=O)(=O)Nc4cccc(Cl)c4)cc3[N+](=O)[O-])c(O)[nH]c12,-1.8,-0.1,17.1,-13.8
O=C(CCCN1C(=O)S/C(=C\c2ccccc2)C1=O)NNC(=O)c1ccccc1O,-1.6,-0.5,95.2*,4.8
O=c1oc2ccccc2cc1-c1nc2c(s1)CCCC2,nt,-0.2,95.7*,-74.9
CC1=C(C(=O)Nc2ccccc2Cl)C(c2ccc(N(C)C)cc2)NC(=O)N1 (configuration not stated),-2.9,-0.5,30.1,-10.3
CC(C)(CNC(=O)C1CCCN1C(=O)c1cccs1)N1CCOCC1 (configuration not stated),-11.0,0.1,1.0,-7.2
NC(=O)c1sc2nc(-c3ccccc3)c3c(c2c1N)CCCC3,5.4,0.2,26.1,-95.5
Oc1c(C(c2cccs2)N2CCN(c3cccc(Cl)c3)CC2)sc2ncnn12 (configuration not stated),-53.0,-0.2,35.5,-11.2
CCOc1cc(/C=C2/C(=N)N3C=CSC3=NC2=O)ccc1OCCCOc1ccccc1C,nt,-0.1,84.5*,15.0
Clc1ccc2[nH]c3c(c2c1)CCc1cn[nH]c1-3,22.7,0.2,86.8*,-11.1
COc1ccc(-c2c(C)nn3c(N4CCN(Cc5ccccc5)CC4)cc(C)nc23)cc1OC,13.7,-0.2,28.9,-39.1
O=C(Nc1ncc(Br)s1)C(Cc1ccccc1)n1cccc1 (configuration not stated),66.8*,-0.3,3.1,-8.7
Cc1ccc(-c2nc(N/N=C/c3ccncc3)c3ccccc3n2)cc1,nt,-0.7,81.5*,-29.4
COC(=O)c1ccc(OCCOc2ccc(C(=O)OC)cc2)cc1,nt,-0.1,16.1,11.4
Oc1c(C(c2ccccc2)N2CCc3ccccc3C2)sc2ncnn12 (configuration not stated),-21.6,-0.3,0.8,-14.3
COc1ccccc1OCC(=O)OC/C(O)=C(\C#N)c1nc2ccccc2[nH]1,-5.3,-0.3,-25.6,-3.6
CC(C)=CCC/C(C)=C/Cc1c(O)ccc(C(=O)/C=C/c2ccc(O)cc2)c1O,-12.6,-0.3,85.8*,nt
Cc1ccccc1NCC(=O)c1ccc(Br)cc1,nt,-0.5,70.3*,0.8
CCN1CCN(C(=O)CCc2nc3ccccc3c(=O)[nH]2)CC1,nt,-0.1,-2.3,36.8*
CCN1CCN(C(=S)c2ccc(OCC(=O)N3CCOCC3)cc2)CC1,nt,-0.2,22.7,-8.2
COC(=O)[C@@H]1C[C@@]2(O)[C@H](O)[C@H](O)[C@H](O)C[C@H]2N1C/C=C/c1ccccc1,nt,nt,-1.7,9.6
Cc1cc(Cl)c(S(=O)(=O)NC2CCCC2)cc1OCC(=O)NC1CCCCC1,nt,-0.4,70.5*,-3.3
SMILES,S1P3 antag,Hsp70 act,CHOP inh,MDM2 E3 inh
c1ccc(-c2nnc3sc(CN4CCC5(CC4)OCCO5)cn23)cc1,-7.2,-0.4,77.0*,-2.6
CCOC(=O)N1CCN(c2nc(C)cc(C(F)(F)F)n2)CC1,nt,0.1,70.6*,8.4
Brc1cnc2nc(SCc3nc4ccccc4[nH]3)[nH]c2c1,-5.0,nt,45.3,-8.3
O=C(NC(=S)N1CCN(c2ccccn2)CC1)c1ccco1,-17.0,-0.2,9.0,-8.0
Cc1ccc(C)c(NC(=O)CN(C)C(=O)[C@@H](NC(N)=O)C(C)C)c1,0.6,-0.2,7.1,-17.3
COC(=O)CSc1nnc(CNC(=O)c2ccc(OC)c(OC)c2)n1C,23.6,0.1,6.0,-3.6
COc1ccccc1/C=C1\SC(=S)N(CC(=O)Nc2nnc(C)s2)C1=O,-17.2,0.3,72.4*,8.9
Cc1cc(NC(=O)c2cccc(S(=O)(=O)N3CCCCCC3)c2)n(-c2ccccn2)n1,11.4,-0.2,-26.9,-11.1
O=C(CCc1ccccc1)NC(=S)Nc1cccc(Br)c1,-0.8,-0.1,71.8*,-4.7

# Assay outcomes: PubChem BioAssay, several laboratories
